Redox H2O2 prof: compounds producing H2O2 with reducing agent – biochemical, NIH compound library profiling, artefact control for MLSCN library redox annotation, primary screen; AID 878, 2007; DTT-dependent redox cycling H2O2, phenol red/HRP absorbance; 100% = 100 µM peroxide control, 0% = buffer; actives 0.03% (n = 200,000); activation, % at 10 µM;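 active = activation of at least 50% relative to the plate's high and low controls in the primary single-dose screen; inactive = activation below 50%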;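 also: compound incubated with DTT at 0.8 mM final as the reducing agent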
L major viab: Leishmania major promastigote growth inhibition, primary screen. Leishmania major promastigotes, resazurin fluorescence viability. actives 9% (n = 200,000). inhibition, % at 10 µM; in the data active = inhibition above about 50%;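 also: promastigotes grown with compound for 44 hours at 28 °C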
Hep lipid drop: inhibitors of hepatocyte lipid droplet formation, primary screen, imaging, high-throughput imaging, BODIPY stain; AML12 mouse hepatocytes, oleate lipid droplets; inhibition, % at 6.5 µM; actives 0.4% (n = 240,000);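 active = lipid droplet intensity inhibited by at least 50%, with more than 500 cells counted; inconclusive = wells with under 300 cells, treated as cytotoxic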
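Assay system: AML12 mouse liver cells | Compound: 6.5 µM single-point dosing | Schedule: Overnight exposure | Technique: Fluorescence imaging, 20x objective, two fields per well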
T cruzi repl: inhibitors of intracellular T. cruzi growth, primary screen, luminescence, NIH3T3 host cells. T. cruzi beta-gal in NIH3T3, 90 h. inhibition, % (test concentration not listed). actives 1.4% (n = 300,000). AID 1885, 2009;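 active = mean inhibition across valid replicates above about 55%, limit read from the data; inconclusive = mean below that limit but half or more replicates reach it; inactive = mean below it, under half of replicates reach it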;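 also: signal also drops with host cell toxicity which is not excluded here; higher percent means less beta-gal luminescence so fewer parasites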
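System: mouse NIH/3T3 fibroblasts infected with β-gal-expressing T. cruzi Tulahuen C4 / Input: NIH/3T3 cells, 5,000 per well / Buffer or medium: Low-serum DMEM with 2% FBS / Probe or stimulus: 5000 reporter trypomastigotes per well / Schedule: ≥90 h infection period, 3 h prior cell attachment / Measured by: GalScreen luminescence, 60 min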
MPTP block: mitochondrial permeability transition pore inhibitors, primary screen, biochemical, isolated mouse mitochondria, absorbance. Ca2+ swelling absorbance, 30 min. inhibition, % at 10 µM. actives 1.4% (n = 360,000). AID 602449, 2012;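 active = inhibition of 50% or more, scaled per plate between neutral and stimulator controls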
Numbers stand for hits; i = inactive; ? = inconclusive; nt = no result given. The full list was thinned out, with hits kept by preference.

SMILES | Redox H2O2 prof | L major viab | Hep lipid drop | T cruzi repl | MPTP block
CC(C)N1C/C(=C/c2cccnc2)C(=O)/C(=C/c2cccnc2)C1 | i | 100 | i | nt | i
Cc1ccc(NC(=O)CN(C)C(=O)/C=C/c2cccs2)cc1 | i | i | i | i | i
Cc1cc(S(=O)(=O)NCCCN2CCOCC2)c(Cl)cc1Cl | nt | nt | i | i | i
Cc1ccccc1S(=O)(=O)NC(=O)C1(C)CCN1C(=O)C1(c2ccccc2)CC1 (configuration not stated) | nt | nt | nt | nt | i
Cc1ccc(-n2ncc3c2CC(C)(C)CC3NC(=O)c2c(C)noc2C)cc1 (configuration not stated) | nt | nt | i | i | i
O=C1N(CCCl)c2ccc(Br)cc2C12OCCO2 | nt | nt | i | i | i
CC(=O)c1ccc(Sc2nnnn2-c2ccccc2)c([N+](=O)[O-])c1 | i | 100 | i | i | i
CC(C)N(C)C1CCN(C(=O)Nc2ccc(Cl)c(Cl)c2)CC1 | i | 59.7 | i | i | i
O=C(COC(=O)C1Cc2ccccc2CN1C(=O)c1ccccc1Cl)Nc1ccc(N2CCOCC2)cc1 (configuration not stated) | i | 77 | i | i | i
CC(C)C1N(C(=O)N2CCOCC2)CCN1S(=O)(=O)c1ccccc1 (configuration not stated) | nt | nt | i | i | i
NC(=S)N=Nc1c(O)n(Cc2ccc(Br)cc2)c2ccccc12 | i | i | i | i | i
CN(CC(=O)Nc1ccc(Cl)c(Cl)c1)C1CCCCC1 | nt | nt | i | i | i
CN(Cc1ccccc1)C(=O)NC1CCCCC1 | i | i | i | i | i
COc1ccccc1/C=C1\SC(=O)N(CCC(=O)NNC(=O)c2ccccc2Cl)C1=O | i | i | i | i | i
c1ccc(-c2csc3ncnc(N4CCc5ccccc5C4)c23)cc1 | i | 89.3 | i | i | i
CCOc1ccc(/C=N/NC(=O)CNC(=O)c2ccc(S(=O)(=O)N3CCOCC3)cc2)cc1 | i | i | i | i | i
COc1ccc(C(=O)C2CCCN(Cc3cccc4c3OCO4)C2)cc1OC (configuration not stated) | i | 78 | i | 62 | i
CC1=Nn2c(nnc2-c2n[nH]c3c2CCC3)SC1 | i | i | nt | i | i
O=S(=O)(Nc1cccc2ncccc12)c1cccs1 | i | 100.1 | i | i | i
C[C@H](CO)N1C[C@H](C)[C@@H](CN(C)Cc2ccc(F)cc2)Oc2ncc(Br)cc2C1=O | nt | nt | nt | nt | i
CC(C)(C)NC(=O)NC(=O)CN1CCN(C(c2ccccc2)c2ccccc2)CC1 | i | i | i | i | i
Cc1cccc2cc(C(c3nnnn3Cc3ccccc3)N3CCN(c4ccccc4)CC3)c(=O)[nH]c12 (configuration not stated) | i | 51 | i | i | i
Cc1ccc(S(=O)(=O)N2CCC(=O)N(C(COCc3ccc(Cl)cc3Cl)Cc3ccccc3)CC2)cc1 (configuration not stated) | i | i | i | 75 | i
COc1ccc(CNCC(O)COCc2cccs2)cc1 (configuration not stated) | i | 88 | nt | i | i
O=S(=O)(CCc1ccncc1)C1Cc2cccc3cccc1c23 (configuration not stated) | nt | nt | i | i | i
CCCCCCn1c(=O)n2n(c1=O)[C@@H]1CN(S(=O)(=O)c3ccc(C)cc3)C[C@]1(O)[C@@H](OC(=O)Nc1c(C)noc1C)C2 | nt | nt | nt | nt | i
CCN1CCN(c2cc(C)c3cc(NC(=S)NCCCOC)ccc3n2)CC1 | nt | nt | i | i | i
O=C(NC(Cc1ccccc1)C(=O)NC(Cc1ccccc1)C(=O)O)c1ccccc1 (configuration not stated) | i | 57 | i | i | i

Source: PubChem BioAssay (several laboratories)
